Measured values published in ChEMBL document CHEMBL1125520, “Improved brain delivery of AZT using a glycosyl phosphotriester prodrug” (1992).

Columns and labels:
Mus musculus [1] = test: In Vivo detection in Mice brains after oral administration of 41.63 mg/kg detected in the form of AZT 5`-P after 4 hr; type: functional
Mus musculus [2] = test: In Vivo detection in Mice brains after oral administration of 41.63 mg/kg detected in the form of AZT after 4 hr; type: functional
Mus musculus [3] = test: In Vivo detection in Mice plasma after oral administration of 41.63 mg/kg detected in the form of AZT phosphodiester 2 after 4 hr; type: functional, organism-based; design: dose 41.63 mg/kg
Mus musculus [4] = test: In Vivo detection in Mice plasma after oral administration of 41.63 mg/kg detected in the form of AZT after 8 hr; type: functional, organism-based; design: dose 41.63 mg/kg
Mus musculus [5] = test: In Vivo detection of total AZT in Mice plasma after oral administration of 41.63 mg/kg after 1 hr; type: functional, organism-based; design: dose 41.63 mg/kg
In short: (§1)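 Male Swiss mice (18–20 g, six weeks old) given the test substance or vehicle ([…]) by gavage as a 3 mM solution (1.5 µmol/mouse). Aortic blood was collected into heparinized tubes at 0.5–48 h and centrifuged at 13000g for 10 min. Plasma was stored at -22 °C and analysed by HPLC. Three mice were used per time point, in triplicate. Values were not corrected for recovery.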

Mus musculus [6] = test: In Vivo detection of total AZT in Mice brains after oral administration of 41.63 mg/kg after 2 hr; type: functional
In short: (§2)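 Male Swiss mice (18–20 g) dosed orally with a 3 mM solution in […] vehicle; decapitated at 0.5–48 h. Brains were homogenized in acetonitrile-water (3:1), centrifuged at 6000g for 40 min at 4 °C, lyophilized, redissolved in water and filtered (0.45 µm). Reversed-phase C18 column-switching HPLC with diode-array detection; standard spiking; vehicle-fed controls. Three mice per point, triplicates.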

Mus musculus [7] = test: In Vivo detection in Mice plasma after oral administration of 41.63 mg/kg detected in the form of AZT phosphodiester 2 after 2 hr; type: functional, organism-based; design: dose 41.63 mg/kg
Mus musculus [8] = test: In Vivo detection in Mice brains after oral administration of 41.63 mg/kg detected in the form of AZT 5`-P after 8 hr; type: functional
Mus musculus [9] = test: In Vivo detection in Mice brains after oral administration of 41.63 mg/kg detected in the form of AZT 5`-P after 0.5 hr; type: functional
Mus musculus [10] = test: In Vivo detection in Mice plasma after oral administration of 41.63 mg/kg detected in the form of AZT phosphodiester 2 after 24 hr; type: functional, organism-based; design: dose 41.63 mg/kg
Mus musculus [11] = test: In Vivo detection in Mice brains after oral administration of 41.63 mg/kg detected in the form of AZT phosphodiester 2 after 2 hr; type: functional
Mus musculus [12] = test: In Vivo detection in Mice plasma after oral administration of 41.63 mg/kg detected in the form of AZT phosphodiester 2 after 8 hr; type: functional, organism-based; design: dose 41.63 mg/kg
Mus musculus [13] = test: In Vivo detection in Mice brains after oral administration of 41.63 mg/kg detected in the form of AZT phosphodiester 2 after 0.5 hr; type: functional
Mus musculus [14] = test: In Vivo detection in Mice plasma after oral administration of 41.63 mg/kg detected in the form of AZT after 48 hr; type: functional, organism-based; design: dose 41.63 mg/kg
Mus musculus [15] = test: In Vivo detection in Mice brains after oral administration of 41.63 mg/kg detected in the form of AZT phosphodiester 2 after 8 hr; type: functional
Mus musculus [16] = test: In Vivo detection in Mice brains after oral administration of 41.63 mg/kg detected in the form of AZT phosphodiester 2 after 1 hr; type: functional
Mus musculus [17] = test: In Vivo detection in Mice brains after oral administration of 41.63 mg/kg detected in the form of AZT 5`-P after 24 hr; type: functional
Mus musculus [18] = test: In Vivo detection in Mice plasma after oral administration of 41.63 mg/kg detected in the form of AZT phosphodiester 2 after 1 hr; type: functional, organism-based; design: dose 41.63 mg/kg
Mus musculus [19] = test: In Vivo detection of total AZT in Mice plasma after oral administration of 58.33 mg/kg after 24 hr; type: functional, organism-based; design: dose 58.33 mg/kg; in short: as §1
Mus musculus [20] = test: In Vivo detection in Mice brains after oral administration of 58.33 mg/kg detected in the form of AZT after 2 hr; type: functional
Mus musculus [21] = test: In Vivo detection in Mice plasma after oral administration of 20 mg/kg detected in the form of AZT phosphodiester 2 after 0.5 hr; type: functional, organism-based; design: dose 20 mg/kg
Mus musculus [22] = test: In Vivo detection in Mice plasma after oral administration of 58.33 mg/kg detected in the form of AZT after 4 hr; type: functional, organism-based; design: dose 58.33 mg/kg
Mus musculus [23] = test: In Vivo detection in Mice plasma after oral administration of 58.33 mg/kg detected in the form of AZT phosphodiester 3 after 4 hr; type: functional, organism-based; design: dose 58.33 mg/kg; in short: as §1
Mus musculus [24] = test: In Vivo detection in Mice plasma after oral administration of 58.33 mg/kg detected in the form of AZT after 0.5 hr; type: functional, organism-based; design: dose 58.33 mg/kg
Mus musculus [25] = test: In Vivo detection in Mice brains after oral administration of 58.33 mg/kg detected in the form of AZT phosphodiester 3 after 24 hr; type: functional
Mus musculus [26] = test: In Vivo detection in Mice brains after oral administration of 58.33 mg/kg detected in the form of AZT phosphodiester 3 after 48 hr; type: functional
Mus musculus [27] = test: In Vivo detection in Mice plasma after oral administration of 58.33 mg/kg detected in the form of AZT 5`-P after 1 hr; type: functional, organism-based; design: dose 58.33 mg/kg
Mus musculus [28] = test: In Vivo detection in Mice brains after oral administration of 58.33 mg/kg detected in the form of AZT phosphodiester 2 after 8 hr; type: functional
Mus musculus [29] = test: In Vivo detection of total AZT in Mice brains after oral administration of 58.33 mg/kg after 2 hr; type: functional; in short: as §2
Mus musculus [30] = test: In Vivo detection of total AZT in Mice plasma after oral administration of 58.33 mg/kg after 0.5 hr; type: functional, organism-based; design: dose 58.33 mg/kg; in short: as §1
Mus musculus [31] = species: Mus musculus; test: Concentration of external nucleoside in mouse brain; type: functional
In short: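 Crude synaptosomes from three mouse brains were prepared by Gray–Whittaker homogenization in 10% sucrose buffered with 5 mM Tris-HCl, pH 7.4. The 7000g pellet was resuspended and incubated with each nucleoside at 3 mM for 15 min at 37 °C, stopped by cold 10-fold dilution and washed twice. Internal nucleoside was extracted in acetonitrile–water (3:1) and measured by HPLC.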

Mus musculus [32] = test: In Vivo detection of total AZT in Mice brains after oral administration of 58.33 mg/kg after 24 hr; type: functional; in short: as §2
Mus musculus [33] = test: In Vivo detection in Mice plasma after oral administration of 58.33 mg/kg detected in the form of AZT after 2 hr; type: functional, organism-based; design: dose 58.33 mg/kg
Mus musculus [34] = test: In Vivo detection in Mice plasma after oral administration of 58.33 mg/kg detected in the form of AZT phosphodiester 3 after 48 hr; type: functional, organism-based; design: dose 58.33 mg/kg; in short: as §1
Mus musculus [35] = test: In Vivo detection of total AZT in Mice brains after oral administration of 58.33 mg/kg after 8 hr; type: functional; in short: as §2
Mus musculus [36] = test: In Vivo detection in Mice brains after oral administration of 58.33 mg/kg detected in the form of AZT after 24 hr; type: functional
Mus musculus [37] = test: In Vivo detection in Mice brains after oral administration of 58.33 mg/kg detected in the form of AZT after 48 hr; type: functional
Mus musculus [38] = test: In Vivo detection in Mice plasma after oral administration of 58.33 mg/kg detected in the form of AZT 5`-P after 4 hr; type: functional, organism-based; design: dose 58.33 mg/kg

Structure (SMILES): Cc1cn([C@H]2C[C@H](N=[N+]=[N-])[C@@H](COP(=O)(O)OCCO[C@H]3O[C@H](CO)[C@@H](O)[C@H](O)[C@@H]3O)O2)c(=O)[nH]c1=O
- Brain content (Mus musculus [1]): 59.3 nmol/g
- Brain content (Mus musculus [2]): 0.9 nmol/g
- Plasma content (Mus musculus [3]): 0 nM ml-1
- Plasma content (Mus musculus [4]): 0 nM ml-1
- Plasma content (Mus musculus [5]): 43.5 nM ml-1
- Brain content (Mus musculus [6]): 26.2 nM ml-1
- Plasma content (Mus musculus [7]): 1.6 nM ml-1
- Brain content (Mus musculus [8]): 33.3 nmol/g
- Brain content (Mus musculus [9]): 31 nmol/g
- Plasma content (Mus musculus [10]): 0 nM ml-1
- Brain content (Mus musculus [11]): 5.2 nM ml-1
- Plasma content (Mus musculus [12]): 0 nM ml-1
- Brain content (Mus musculus [13]): 5.8 nM ml-1
- Plasma content (Mus musculus [14]): 0 nM ml-1
- Brain content (Mus musculus [15]): 8.9 nmol/g
- Brain content (Mus musculus [16]): 16.5 nM ml-1
- Brain content (Mus musculus [17]): 56.5 nmol/g
- Plasma content (Mus musculus [18]): 5.2 nM ml-1

Structure (SMILES): CCCCCCCCCCCCCCCCOP(=O)(OCCO[C@H]1O[C@H](CO)[C@@H](O)[C@H](O)[C@@H]1O)OCC1OC(n2cc(C)c(=O)[nH]c2=O)CC1N=[N+]=[N-] (stereo partly drawn)
- Plasma content (Mus musculus [19]): 28.5 nM ml-1
- Brain content (Mus musculus [20]): 2.9 nmol/g
- Plasma content (Mus musculus [21]): 0 nM ml-1
- Plasma content (Mus musculus [22]): 2.3 nM ml-1
- Plasma content (Mus musculus [23]): 0 nM ml-1
- Plasma content (Mus musculus [24]): 1.6 nM ml-1
- Brain content (Mus musculus [25]): 0 nmol/g
- Brain content (Mus musculus [26]): 0 nmol/g
- Plasma content (Mus musculus [27]): 12.7 nM ml-1
- Brain content (Mus musculus [28]): 5.3 nM ml-1
- Brain content (Mus musculus [29]): 140.8 nM ml-1
- Plasma content (Mus musculus [30]): 13.7 nM ml-1
- External nucleoside (Mus musculus [31]): 9100 nM/g
- Brain content (Mus musculus [32]): 87.9 nM ml-1
- Plasma content (Mus musculus [33]): 1.4 nM ml-1
- Plasma content (Mus musculus [34]): 0 nM ml-1
- Brain content (Mus musculus [35]): 113 nmol/g
- Brain content (Mus musculus [36]): 1.4 nmol/g
- Brain content (Mus musculus [37]): 1.1 nmol/g
- Plasma content (Mus musculus [38]): 3 nM ml-1
